Compounds with a hit are over-represented: about 1.8% of the library has one in this group of screens.
pCIP destab: lowers stability of the mouse p/CIP coactivator protein | Q05BA5 | F442A p/CIP-EGFP cells, EGFP fluorescence, 16 h | decrease of EGFP signal, % at 10 µM | hit rate 0.01% among 290,000 | AID 1984;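 active means EGFP signal decrease of at least 30% at 10 µM or well 3 SD below plate mean, unless failing retest; inactive means the rest, including hits failing retest or dose response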
Tb MetRS inh: blocks T. brucei methionyl-tRNA synthetase activity | purified T. brucei MetRS, ATP depletion, Kinase-Glo luminescence | inhibition, % at 11.9 µM | hit rate 0.4% among 360,000;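 active means inhibition above a per-plate cutoff of the control wells' mean inhibition plus 3 SD, cut at about 5.5% in these data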
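Test system – parasite MetRS enzyme · Reagent – substrates ATP, L-methionine and bulk Escherichia coli tRNA · Doses – 11.9 µM compound single dose, 0.9% DMSO · Times – 15 min enzyme-compound preincubation, 2 h reaction, 10 min detection, 25 °C · Signal – Kinase-Glo luminescence, ATP depletion format · Controls – DMSO-only wells as low control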
PHOSPHO1 block: blocks human PHOSPHO1 phosphatase activity. Q8TCT1. hit rate 1.1% among 290,000. inhibition, % at 13.3 µM. recombinant PHOSPHO1, absorbance phosphatase assay; in the data active means inhibition above about 60%
Target sequence (Q8TCT1 whole entry, looked up): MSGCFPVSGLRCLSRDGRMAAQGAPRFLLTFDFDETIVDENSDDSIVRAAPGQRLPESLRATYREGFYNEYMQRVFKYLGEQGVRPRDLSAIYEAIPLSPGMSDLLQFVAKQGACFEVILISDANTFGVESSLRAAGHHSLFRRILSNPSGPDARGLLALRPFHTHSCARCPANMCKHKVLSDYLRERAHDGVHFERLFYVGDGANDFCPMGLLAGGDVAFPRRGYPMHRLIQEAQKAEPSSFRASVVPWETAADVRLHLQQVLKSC
APOBEC3A inh: blocks human APOBEC3A ssDNA deamination; hit rate 0.41% among 330,000; inhibition, % at 20 µM; recombinant A3A, FAM/TAMRA ssDNA deamination fluorescence; P31941;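 active means at least 40% inhibition at 20 µM here, with at most 30% in a related deaminase screen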
Target sequence (P31941 whole entry, looked up): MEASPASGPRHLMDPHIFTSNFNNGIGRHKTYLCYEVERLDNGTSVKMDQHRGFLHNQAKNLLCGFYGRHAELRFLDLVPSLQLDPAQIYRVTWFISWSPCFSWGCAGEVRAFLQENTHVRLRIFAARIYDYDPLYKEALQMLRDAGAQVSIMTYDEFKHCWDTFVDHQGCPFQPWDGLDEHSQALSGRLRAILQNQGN
APOBEC3G inh: blocks human APOBEC3G single-stranded DNA deamination; Q9HC16; recombinant A3G, ssDNA deamination FAM/TAMRA fluorescence; inhibition, % at 20 µM; hit rate 0.28% among 330,000; AID 493012;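 active means inhibition of at least 40% at 20 µM, with no more than 30% in the related APOBEC3A deaminase screen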
TbMetRS confirm: Trypanosoma brucei MetRS inhibition confirmed; T. brucei MetRS enzyme, luminescence (ATP depletion); shares compounds with Tb MetRS inh; hit rate 93% among 1,400; inhibition, % at 11.9 µM; AID 624412; in the data active means inhibition above about 7%
Jurkat cytotox: Jurkat T cell cytotoxicity for MetRS hits | inhibition, % at 8.3 µM | hit rate 12% among 1,400 | Jurkat cells viability, ATP luminescence | AID 624413 | shares compounds with Tb MetRS inh; in the data active means inhibition above about 15%
TbMetRS FP orth: T. brucei MetRS inhibition, orthogonal assay. shares compounds with Tb MetRS inh. purified T. brucei MetRS, fluorescence polarization. inhibition, % at 11.9 µM. hit rate 44% among 1,400; in the data active means inhibition above about 17%
Of the large screens only hits and unclear results are named; the others gave an inactive call (follow-up assays come after a bar, where shown).

O=C(CN1CCN(CCC(=O)Nc2ccccc2F)CC1)Nc1ccc(Cl)cc1	Tb MetRS inh 6.4 | TbMetRS confirm inactive | Jurkat cytotox inactive | TbMetRS FP orth inactive
O=C(CN1CCCc2ccccc21)Nc1cccc(S(=O)(=O)N2CCOCC2)c1	Tb MetRS inh 6.7 (no result: pCIP destab, PHOSPHO1 block) | TbMetRS confirm 12.4 | Jurkat cytotox inactive | TbMetRS FP orth inactive
Cn1c(CCCOc2ccc(Cl)cc2Cl)nnc1SCC(=O)Nc1cccc(F)c1	Tb MetRS inh 6.8 | TbMetRS confirm 34 | Jurkat cytotox inactive | TbMetRS FP orth 41
COCCN(C(=O)COC(=O)C1CC1)c1c(N)n(Cc2ccccc2)c(=O)[nH]c1=O	none (no result: pCIP destab, PHOSPHO1 block)
COc1ccc(NC(=O)c2ccc(OCC3CCCO3)cc2)cc1Cl (stereo not given)	none (no result: pCIP destab, PHOSPHO1 block)
CCCc1ccc(OCc2ccc(C(=O)N3CCSCC3)o2)cc1	none
Nc1ccc2nc(CCCCc3nc4ccccc4[nH]3)[nH]c2c1	Tb MetRS inh 9.3 | TbMetRS confirm 14 | Jurkat cytotox inactive | TbMetRS FP orth inactive
Cc1cc2c(c(=O)n1CC1CCCO1)C(c1ccc3c(c1)OCO3)C(C#N)=C(N)O2 (stereo not given)	Tb MetRS inh 59.7 | TbMetRS confirm 75.5 | Jurkat cytotox inactive | TbMetRS FP orth 49.1
CC1CCC(NC(=O)CCC(=O)N2CC(C)Oc3ccccc32)CC1 (stereo not given)	none
c1ccc2nc(N3CCCC3)c(N3CCCC3)nc2c1	none
COc1ccccc1C1CC(c2ccc(Cl)cc2Cl)Nc2nc(N)nn21 (stereo not given)	Tb MetRS inh 6.6 | TbMetRS confirm 14.9 | Jurkat cytotox inactive | TbMetRS FP orth inactive
CC(C)CCNC(=O)C1CCCN1C(=O)NC1CCCCC1 (stereo not given)	none
CCOc1ccc(-n2c(SCC(=O)NCc3ccco3)nnc2-c2c[nH]c3ccccc23)cc1	Tb MetRS inh 11.7 | TbMetRS confirm 10.9 | Jurkat cytotox inactive | TbMetRS FP orth inactive
Cc1ccccc1NC(=S)NC(=O)COc1ccccc1C	none
COc1ccccc1NC(=O)c1ccc(-n2ccnc2)c([N+](=O)[O-])c1	Tb MetRS inh 8.8 | TbMetRS confirm 26.7 | Jurkat cytotox inactive | TbMetRS FP orth 22.4
N#CC(C#N)=NNc1ccc2cn[nH]c2c1	Tb MetRS inh 9.9 (no result: pCIP destab, PHOSPHO1 block, APOBEC3A inh, APOBEC3G inh) | TbMetRS confirm 23.7 | Jurkat cytotox 30.5 | TbMetRS FP orth 54.0
CN(C)S(=O)(=O)c1cc(NC(=O)c2ccc(-n3ccnc3)c([N+](=O)[O-])c2)ccc1Cl	Tb MetRS inh 9.9 | TbMetRS confirm 21.9 | Jurkat cytotox 33.6 | TbMetRS FP orth inactive
COc1cc2c(cc1OC)CN(c1ccc([N+](=O)[O-])cc1C#N)CC2	Tb MetRS inh 11.2 | TbMetRS confirm 19.4 | Jurkat cytotox 19.1 | TbMetRS FP orth inactive
CCN(C(=O)CSc1nc2ccc(Cl)cc2[nH]1)C1CCS(=O)(=O)C1 (stereo not given)	Tb MetRS inh 5.7 (no result: pCIP destab, PHOSPHO1 block) | TbMetRS confirm 22.7 | Jurkat cytotox inactive | TbMetRS FP orth inactive
C[C@H](NC(=O)CCCOc1ccc(Cl)cc1Cl)c1nnc2ccccn12	Tb MetRS inh 7.4 | TbMetRS confirm 15.8 | Jurkat cytotox inactive | TbMetRS FP orth inactive
CC(=O)Nc1n[nH]c(=S)s1	none (no result: pCIP destab, PHOSPHO1 block, APOBEC3A inh, APOBEC3G inh)
CCOC(=O)c1c(-c2ccc(C)o2)csc1NC(=S)NC(=O)N(C)C	none
O=C(CSc1nc2ccccc2[nH]1)Nc1nc(-c2ccc(Br)cc2)cs1	Tb MetRS inh 19.9 | TbMetRS confirm 35.9 | Jurkat cytotox inactive | TbMetRS FP orth 71.3
Cc1ccc2nc(-c3ccc(SCC(=O)Nc4nnc(C)s4)nc3)[nH]c2c1	none
COC(=O)Cn1c(C)c(/C=C/c2cc[n+](C)cc2)c2ccccc21	none
CSc1cccc(NC(=O)Cn2cnc(S(=O)(=O)N3CCCC3)c2)c1	Tb MetRS inh 8.6 | TbMetRS confirm 19.5 | Jurkat cytotox inactive | TbMetRS FP orth inactive
C=CCOn1c(=O)c(-c2ccc(Br)cc2)[n+]([O-])c2ccccc21	none
O=C(CSc1nc2ccccc2[nH]1)Nc1cccc(S(=O)(=O)N2CCOCC2)c1	Tb MetRS inh 40.4 | TbMetRS confirm 39.9 | Jurkat cytotox inactive | TbMetRS FP orth 18.4
CN(CCO)C(=O)c1nc[nH]c1C(=O)N1CCN(C(=O)OC(C)(C)C)CC1	none (no result: pCIP destab, PHOSPHO1 block, APOBEC3A inh, APOBEC3G inh)
CCOC(=O)C1C(=O)OC(C)(C)C1C(C)C(=O)c1ccc(C)cc1C (stereo not given)	none
Cc1ccccc1NP1(=O)OCCCN1Cc1ccccc1Cl (stereo not given)	none (no result: pCIP destab, PHOSPHO1 block, APOBEC3A inh, APOBEC3G inh)
O=C(CSc1nc2cc3ccccc3cc2[nH]1)Nc1ccc(F)cc1	Tb MetRS inh 21.8 | TbMetRS confirm 28.3 | Jurkat cytotox inactive | TbMetRS FP orth 22.9
CCN1CCN(c2ccc(S(=O)(=O)N3CCOCC3)cc2NC(=O)C2CCC(C(C)(C)C)CC2)CC1 (stereo not given)	none (no result: pCIP destab, PHOSPHO1 block, APOBEC3A inh, APOBEC3G inh)
O=C(Cc1ccc(Nc2nc3ccc(Br)cc3[nH]2)cc1)NCCc1cccs1	Tb MetRS inh 84.3 | TbMetRS confirm 100.0 | Jurkat cytotox inactive | TbMetRS FP orth 103.6
FC(F)(F)c1cccnc1-n1cncn1	none
Cc1ccc(NC(=O)[C@@H]2CCCN2S(=O)(=O)c2ccc(Cl)cc2)cc1	none (no result: pCIP destab, PHOSPHO1 block)
O=C(NCC1CC1)c1ccc(Nc2nc3ccc(Br)cc3[nH]2)cc1	Tb MetRS inh 7.3 | TbMetRS confirm 45.9 | Jurkat cytotox inactive | TbMetRS FP orth 20.0
CCCNC(=O)NC1CCCc2ccccc21 (stereo not given)	none
O=C(NCc1ccc(/C=N\NC(=O)C(=O)Nc2ccccc2Br)o1)C(=O)Nc1ccccc1	none
Cc1c(NS(=O)(=O)c2cc(C(=O)NCc3cccc(Cl)c3)ccc2Cl)c(=O)n(-c2ccccc2)n1C	Tb MetRS inh 10.6 (no result: pCIP destab, PHOSPHO1 block, APOBEC3A inh, APOBEC3G inh) | TbMetRS confirm 33.8 | Jurkat cytotox inactive | TbMetRS FP orth 24.4
Cc1ccc(S(=O)(=O)N2CCC(C(=O)OCC(=O)N(Cc3ccccc3)C(C)(C)C)CC2)cc1C	none (no result: pCIP destab, PHOSPHO1 block)
CCn1c(=O)c(C(=O)CN(C)CC(=O)Nc2ccccc2Br)c(N)n(Cc2ccccc2)c1=O	none (no result: pCIP destab, PHOSPHO1 block)
COc1ccccc1Cn1c(=S)[nH]c2cc(C(=O)NCCN(C)C)ccc2c1=O	none
Cc1ccc(OCC(=O)N[C@@H](C)c2nnc3ccccn23)cc1C	none
O=C(Nc1cccc2ncccc12)c1cccc(Br)c1	none
Cc1ccc2c(c1)c1nnc(SCC(=O)Nc3cccc(Cl)c3C)nc1n2CC(=O)O	Tb MetRS inh 22.6 | TbMetRS confirm 64.6 | Jurkat cytotox inactive | TbMetRS FP orth 32.7
NS(=O)(=O)c1cccc(NC(=O)CSc2nc3ccc(Cl)cc3[nH]2)c1	Tb MetRS inh 8.1 | TbMetRS confirm 15.8 | Jurkat cytotox inactive | TbMetRS FP orth inactive
COc1ccc(CNC(=O)COc2ccc(Br)c(C)c2)cc1	none

Source: PubChem
